Compound activity as filed in PubChem BioAssay.
MEKK2mut PB1 HTS: signal of MEK5 binding to mutant human MEKK2 PB1 domain; AID 1530; hit rate 0.35% among 290,000; percent response, % at 10 µM; bead flow cytometry, Alexa488-MEK5 binding to MEKK2 mutant; in the data active = percent response above about 24%, passing the limit was not always enough
MEKK3 PB1 HTS: MEKK3-MEK5 PB1 interaction, increase or decrease; Q99759; bead-based flow cytometry, Alexa488-MEK5 binding to MEKK3; actives lie on both sides; 0 = blocked by unlabeled MEK5, 100 = vehicle; binding response (% of control), % at 10 µM; hit rate 1.4% among 290,000; AID 1529;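 active = binding response more than 3 SD above or below the average of its plate-row segment, actives on both sides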;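 note: Alexa488 bead fluorescence after subtracting the streptavidin-only scavenger bead signal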
Rce1 inh: blocks yeast Ras-converting enzyme; yeast membranes, quenched prenylated peptide cleavage fluorescence; hit rate 0.27% among 290,000; Q03530; calls only; AID 2563;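 active = fall in fluorescence gain of 50% or more versus controls, with final raw signal at or below 3038400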;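 note: plate controls were neutral control wells for no effect and wells lacking membranes for full effect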
Target sequence (Q03530 whole entry, looked up): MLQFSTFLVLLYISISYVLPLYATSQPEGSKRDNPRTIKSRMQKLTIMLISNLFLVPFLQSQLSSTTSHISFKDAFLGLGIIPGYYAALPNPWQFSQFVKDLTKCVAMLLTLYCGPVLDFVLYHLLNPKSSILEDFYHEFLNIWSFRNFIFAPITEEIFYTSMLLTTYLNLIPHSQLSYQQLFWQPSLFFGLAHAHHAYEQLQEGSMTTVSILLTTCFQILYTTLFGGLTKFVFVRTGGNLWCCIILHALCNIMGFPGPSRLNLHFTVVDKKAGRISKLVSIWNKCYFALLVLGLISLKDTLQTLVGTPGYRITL
T cell modulator: T cell immune modulators affecting CD8 T cell-vesicle binding. hit rate 0.068% among 330,000. 2C CD8+ T cell-vesicle binding, flow cytometry; hits give low values. AID 2052. response (vesicle binding), % at 7 µM;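 active = response, share of CD8 T cells binding vesicles, and their 90th percentile fluorescence all below set limits, cut at about 80% in these data, passing the limit was not always enough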;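 note: values below 100% mean blocked vesicle binding to the CD8+ T cells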
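Material: murine 2C transgenic CD8+ T lymphocytes / Also added: QL9-peptide-loaded Drosophila micro-vesicles bearing Ld, ICAM-1 and B7-1 / Schedule: binding step 1.5 h, 37 °C, antibody labelling 20 min, ice / Signal: flow cytometry, PE anti-B7-1 (FL2) versus Alexa647 anti-CD8 (FL8), PFA-fixed / Evaluation: percent CD8+ FL2 mean versus row control / Benchmarks: naked versus QL9-loaded vesicles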
UCH37 inh: blocks the human deubiquitinase UCH37 | purified proteasome/UCH37, Ub-AMC cleavage fluorescence | inhibition, % (concentration not given with the values) | hit rate 0.33% among 330,000 | AID 588478;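 active = mean inhibition over replicate wells above about 20%, limit read from the data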;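 note: 0% = compound-free wells with enzyme and 100% = wells lacking proteasome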
Target sequence (Q9Y5K5 whole entry, looked up): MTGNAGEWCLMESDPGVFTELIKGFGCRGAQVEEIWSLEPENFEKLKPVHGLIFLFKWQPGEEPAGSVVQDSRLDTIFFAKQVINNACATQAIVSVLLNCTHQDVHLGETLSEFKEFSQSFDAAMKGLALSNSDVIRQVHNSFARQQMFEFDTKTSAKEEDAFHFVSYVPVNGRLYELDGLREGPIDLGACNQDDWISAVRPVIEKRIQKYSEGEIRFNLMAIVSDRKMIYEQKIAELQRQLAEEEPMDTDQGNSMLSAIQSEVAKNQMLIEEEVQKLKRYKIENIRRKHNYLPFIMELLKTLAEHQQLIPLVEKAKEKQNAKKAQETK
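Material: Human UCH37 enzyme supplied as purified proteasome complex | Schedule: 30 min preincubation with enzyme, 25 min cleavage at room temperature | Detection: AMC fluorescence 355/460 nm | Measure: % inhibition of Ub-AMC cleavage fluorescence | Controls: Wells without proteasome as full block, compound-free enzyme plus substrate as uninhibited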
MEKK2 WT-MEK5: raises or lowers MEK5 binding to wildtype human MEKK2 PB1 domain | hit rate 1.1% among 290,000 | AID 1531 | binding response (% of control), % at 10 µM | Q9Y2U5 | bead flow cytometry, Alexa488-MEK5 binding to MEKK2 WT; actives lie on both sides; in the data active = binding response below about 67% or above about 130%
An asterisk follows results filed as active; [ ] = remark or other dose. Compounds with a hit are over-represented: about 2.5% of the library has one in this group of screens.

Results for CC(=O)c1ccc(NS(=O)(=O)c2ccccc2)cc1 ?
MEKK2mut PB1 HTS: -5; MEKK3 PB1 HTS: 103; Rce1 inh: inactive; T cell modulator: 376; UCH37 inh: 5; MEKK2 WT-MEK5: 103

What do the screens show for `COc1cc(NS(=O)(=O)c2ccc(Br)s2)cc(OC)c1`?
MEKK2mut PB1 HTS: 9; MEKK3 PB1 HTS: 88; Rce1 inh: inactive; T cell modulator: 331; UCH37 inh: 2; MEKK2 WT-MEK5: -14*

What do the screens show for `CCOC(=O)c1c(C2COc3ccccc3O2)csc1NC(=O)c1ccccc1` (stereo not drawn)?
MEKK2mut PB1 HTS: -11; MEKK3 PB1 HTS: 90; Rce1 inh: active; T cell modulator: 618; UCH37 inh: -179; MEKK2 WT-MEK5: 84

How did Cc1nc(SC(C(=O)c2ccccc2)c2ccccc2)nc2ccccc12 (stereo not drawn) do in these assays?
MEKK2mut PB1 HTS: -1; MEKK3 PB1 HTS: 104; Rce1 inh: active; T cell modulator: 268; MEKK2 WT-MEK5: 104

How did CC(Cn1cnc([N+](=O)[O-])n1)=NNC(=O)COc1c(Cl)cc(Cl)cc1Cl do in these assays?
UCH37 inh: 4

What do the screens show for `Brc1ccc(NN=C(N=Nc2nn[nH]n2)c2ccccc2)cc1`?
UCH37 inh: 22*

What do the screens show for `C/C(=N\NC(=O)c1ccc(Br)cc1)c1cccc(NC(=O)c2cccnc2)c1`?
MEKK2mut PB1 HTS: -6; MEKK3 PB1 HTS: 106; Rce1 inh: active; T cell modulator: 160; MEKK2 WT-MEK5: 97

How did CCN(Cc1ccccc1)S(=O)(=O)c1ccc(OC)cc1 do in these assays?
MEKK2mut PB1 HTS: 8; MEKK3 PB1 HTS: 104; Rce1 inh: inactive; T cell modulator: 230; UCH37 inh: 0; MEKK2 WT-MEK5: 107

What do the screens show for `COc1cc(/C=C2\SC(=S)N(N3CCOCC3)C2=O)ccc1O`?
MEKK2mut PB1 HTS: -3; MEKK3 PB1 HTS: 76; Rce1 inh: inactive; T cell modulator: 327; MEKK2 WT-MEK5: 78

How did O=C(Nc1cc2cccc([N+](=O)[O-])c2oc1=O)c1cccs1 do in these assays?
MEKK2mut PB1 HTS: 1; MEKK3 PB1 HTS: 87; T cell modulator: 228; UCH37 inh: 5; MEKK2 WT-MEK5: -8.0*

How did Cc1cc(C)n(CC(=O)NC2CCCCC2C)c(=O)c1C#N (stereo not drawn) do in these assays?
Rce1 inh: active; T cell modulator: 408; UCH37 inh: 2

Results for CC(C)(C)c1nnc(NC(=O)Nc2ccc(Cl)cc2)s1 ?
MEKK2mut PB1 HTS: 2; MEKK3 PB1 HTS: 98; Rce1 inh: inactive; T cell modulator: 275; UCH37 inh: 1; MEKK2 WT-MEK5: -4.0*

What do the screens show for `Cn1c(=S)n(N=Cc2ccc3c(c2)OCO3)c2ccccc21`?
UCH37 inh: 2

How did CCCC(=O)Nc1ccc(Cl)c(NC(=O)c2cccnc2)c1 do in these assays?
MEKK2mut PB1 HTS: 3; MEKK3 PB1 HTS: 100; Rce1 inh: inactive; T cell modulator: 0.0*; UCH37 inh: 1; MEKK2 WT-MEK5: 106

How did C=CC[C@H](CC(=O)NCCO)C(=O)N[C@@H](COC(=O)[C@@H](CC=C)CC(=O)OC(C)(C)C)Cc1c[nH]c2ccccc12 do in these assays?
T cell modulator: 276; UCH37 inh: -1

How did COc1ccc(CCN(C)CC(O)COC(c2ccc(F)cc2)c2ccc(F)cc2)cc1OC (stereo not drawn) do in these assays?
MEKK2mut PB1 HTS: 13; MEKK3 PB1 HTS: 101; Rce1 inh: inactive; T cell modulator: 162; UCH37 inh: 4; MEKK2 WT-MEK5: 145*

What do the screens show for `Nc1cc(C(=O)OCC(=O)c2ccc(CC(=O)N3CCOCC3)s2)ccc1Cl`?
T cell modulator: 0.0*; UCH37 inh: 3

Results for Cc1c(N2C(=O)/C(=C3/C(=O)N(C)c4ccccc43)SC2=S)c(=O)n(-c2ccccc2)n1C ?
MEKK2mut PB1 HTS: 4; MEKK3 PB1 HTS: 101; Rce1 inh: inactive; T cell modulator: 384; UCH37 inh: 5; MEKK2 WT-MEK5: 98

What do the screens show for `CN(C)c1ccc(C=NNC(=O)C(=O)N2CCCCCC2)cc1`?
UCH37 inh: 13

Results for CC1CCN(CCNC(=O)c2ccc3c(=O)n(Cc4ccc(Cl)cc4)c(=S)[nH]c3c2)CC1 ?
MEKK2mut PB1 HTS: 39*; MEKK3 PB1 HTS: 101; Rce1 inh: inactive; T cell modulator: 472; UCH37 inh: 3; MEKK2 WT-MEK5: 175*

Results for Oc1oc(-c2cccc3ccccc23)nc1/C=N/c1nccs1 ?
MEKK2mut PB1 HTS: 1; MEKK3 PB1 HTS: 130*; Rce1 inh: inactive; T cell modulator: 208; MEKK2 WT-MEK5: 104

How did COc1ccc(-c2nn(-c3ccccc3)cc2C=NNc2cccc(C(=O)O)c2)cc1 do in these assays?
UCH37 inh: 3

What do the screens show for `CC1CCCC1C(=NO)c1ccccc1` (stereo not drawn)?
UCH37 inh: 3

Results for OCCN1CCN(c2nc(NCc3ccco3)c3ccccc3n2)CC1 ?
MEKK2mut PB1 HTS: 5; MEKK3 PB1 HTS: 95; Rce1 inh: inactive; T cell modulator: 200; UCH37 inh: -6; MEKK2 WT-MEK5: 104

Results for COC(=O)NN=Cc1c[n+]([O-])c2ccccc2[n+]1[O-] ?
UCH37 inh: -4

Results for C/C(=N\NC(=O)c1ccc(Br)o1)c1cc2c(cc1NC(=O)CCC(=O)O)OCO2 ?
MEKK2mut PB1 HTS: 0; MEKK3 PB1 HTS: 101; Rce1 inh: inactive; T cell modulator: 0.0*; MEKK2 WT-MEK5: 104

What do the screens show for `CC(C)CC1NC(=O)N(CC(=O)Nc2ccccc2-c2ccccc2)C1=O` (stereo not drawn)?
MEKK2mut PB1 HTS: -15; MEKK3 PB1 HTS: 98; Rce1 inh: inactive; T cell modulator: 431; UCH37 inh: 2; MEKK2 WT-MEK5: 88

Results for CCNC(=S)NN=Cc1ccc(OCCOc2ccccc2C)cc1 ?
UCH37 inh: 5

How did O=C1c2ccccc2N2C(=O)c3ccccc3[C@H]2N1c1ccccc1 do in these assays?
MEKK2mut PB1 HTS: 16; MEKK3 PB1 HTS: 107; Rce1 inh: inactive; T cell modulator: 315; UCH37 inh: 1; MEKK2 WT-MEK5: 105

What do the screens show for `COc1ccc(CC(=O)NN=Cc2c(C)n(C)c3ccccc23)cc1OC`?
UCH37 inh: 7

Results for Cc1nn(-c2ccccc2)c2nc(N)c(C(N)=O)cc12 ?
MEKK2mut PB1 HTS: 6; MEKK3 PB1 HTS: 106; Rce1 inh: active; T cell modulator: 370; UCH37 inh: -225; MEKK2 WT-MEK5: 107
